Assay results taken from PMC5722212 (Chemistry (Weinheim an der Bergstrasse, Germany), 2017).

Key:
Akt = assay: Western blot analysis of cytosolic Hsp90-dependent client protein Akt; assay type: cell-based; conditions: geldanamycin 0.5 μM, 24 h; all cell lines
Summary of the method: (§1)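 MDA-MB-231 and PC3-MM2 (DMEM), SK-MEL-28 (EMEM) or A549 (F-12K) cells, each in medium with 10% FBS and penicillin/streptomycin, were seeded at 100,000 cells/mL and grown 24 h at 37°C, 5% CO2. Cells were then treated with test compound, geldanamycin (0.5 μM) or DMSO vehicle for 24 h. Cold-PBS harvest, lysis with protease inhibitors, BCA-equalised protein, reducing 10% gels, PVDF, HRP chemiluminescence; actin loading control.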

Hsp70 = assay: Western blot analysis of Hsp70 induction; assay type: cell-based; conditions: geldanamycin 0.5 μM, 24 h; all cell lines
Summary of the method: as §1

COC1=C2C[C@@H](C)C[C@H](OC)[C@H](O)[C@@H](C)/C=C(\C)[C@H](OC(N)=O)[C@@H](OC)/C=C\C=C(/C)C(=O)NC(=CC1=O)C2=O [geldanamycin]
degradation of Akt (Akt): induced the degradation of Akt | levels of Hsp70 (Hsp70): increased the levels of Hsp70
